The first data set concerns the target Phospholipase A2, major isoenzyme (Sus scrofa, UniProt P00592). The data set is described as follows: Inhibition of pig group IB PLA2 by fluorimetric assay.
Conditions: not given
In a few lines: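 Porcine pancreatic sPLA2, 60 ng per 1 mL, in 50 mM Tris-HCl pH 7.5, 100 mM NaCl, 1 mM EGTA, 0.1% fatty acid-free BSA, 2 µM pyrene substrate β-pyC-10-PG. Inhibitor in ethanol or DMSO added after BSA. Activity as µmol hydrolyzed/min/mg, giving 50%-inhibition concentration.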
Sequence of Phospholipase A2, major isoenzyme (P00592 whole entry): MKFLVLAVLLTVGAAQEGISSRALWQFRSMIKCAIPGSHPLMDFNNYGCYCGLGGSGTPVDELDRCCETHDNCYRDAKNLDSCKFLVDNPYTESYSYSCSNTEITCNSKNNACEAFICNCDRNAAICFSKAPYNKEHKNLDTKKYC
In general, IC50 refers to the concentration that inhibits the measured activity by half. A low value points to inhibition by little substance. For the compound `CCCCCCCCCCCCCCOC(COc1ccc(-c2nc(=O)o[nH]2)cc1)COc1ccc(-c2nc(=O)o[nH]2)cc1`, the IC50 was over 100 µM.

For the compound `CCCCCCCOCC(COc1ccc(Cc2noc(=O)[nH]2)cc1)OCCCCCCC` (racemic), the IC50 is over 100 µM.

Consider `CCCCCCCCCOCC(COc1ccc(Cc2noc(=O)[nH]2)cc1)OCCCCCCCCC` (racemic), for which the concentration for half-maximal inhibition (IC50) was over 100 µM.

As to `CCCCCCCCCCCCCCOc1ccc(Cc2noc(=O)[nH]2)cc1`, the IC50 was over 100 µM.

For `CCCCCCCCCCCCCCOC(COc1ccc(Cc2nc(=O)o[nH]2)cc1)COc1ccc(Cc2nc(=O)o[nH]2)cc1`, the IC50 came to 39.9 µM. This lies in the double-digit micromolar range.

As for `CCCCCCCCCCCCCCOC(COCc1cccc(OC)c1)COc1ccc(-c2nc(=O)o[nH]2)cc1` (racemic), the IC50 worked out at 39 µM. This IC50 and that of the compound before are within 1.5-fold of each other.

In turn, `CCCCCCCCCCCCCCOC(COc1ccc(-c2noc(=O)[nH]2)cc1)COC(c1ccccc1)(c1ccccc1)c1ccccc1` (racemic) displayed a half-maximal inhibitory concentration (IC50) of over 50 µM.

For `CCCCCOC(COc1ccc(Cc2noc(=O)[nH]2)cc1)COc1ccc(Cc2noc(=O)[nH]2)cc1`, the 50% inhibitory concentration (IC50) was over 100 µM.

Compound `CCCCCCCCCCCCCCOC(COCC)COc1ccc(-c2noc(=O)[nH]2)cc1` (racemic) had an IC50 of over 40 µM.

As for `CCCCCCCCCCCCCCOCC(COc1ccc(Cc2nc(=O)o[nH]2)cc1)Oc1ccc(Cc2nc(=O)o[nH]2)cc1` (racemic), it took 57.8 µM to reach half-maximal inhibition (IC50). In other words, the double-digit micromolar range.

`CCCCCCCCCCCCCCOC(COCc1ccc(C#N)cc1)COc1ccc(Cc2nc(=O)o[nH]2)cc1` (racemic) returned an IC50 of 9.6 µM.

For a further data set, the target named is T1, Phospholipase A2, membrane associated (Homo sapiens, UniProt P14555).
T1 sequence (P14555 whole entry): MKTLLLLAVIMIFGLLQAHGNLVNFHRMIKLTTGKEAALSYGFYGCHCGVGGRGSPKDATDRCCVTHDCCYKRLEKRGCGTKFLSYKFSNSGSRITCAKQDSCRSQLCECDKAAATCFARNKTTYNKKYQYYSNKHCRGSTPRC
The data set is described as follows: Inhibition of human group IIA PLA2 by fluorimetric assay.
Conditions: not given
The method, boiled down: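 Fluorimetric (Radvanyi method): 1 ng synthetic hGIIA sPLA2 in 1 mL of 50 mM Tris-HCl pH 7.5, 100 mM NaCl, 1 mM EGTA, 0.1% fatty acid-free BSA, 2 µM β-pyC-10-PG. Inhibitor added in ethanol or DMSO after BSA. Reaction started with 10 mM CaCl2 (final), fluorescence rise followed 2 min.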
Consider `CCCCCCCCCCCCCCOC(COc1ccc(-c2nc(=O)o[nH]2)cc1)COc1ccc(-c2nc(=O)o[nH]2)cc1`, for which it took 47.7 µM to reach half-maximal inhibition (IC50). That is a double-digit micromolar value.

`CCCCCCCOCC(COc1ccc(Cc2noc(=O)[nH]2)cc1)OCCCCCCC` (racemic) displayed an IC50 of 11.6 µM.

With `CCCCCCCCCOCC(COc1ccc(Cc2noc(=O)[nH]2)cc1)OCCCCCCCCC` (racemic), inhibition was half-maximal at 2.7 µM (IC50).

`CCCCCCCCCCCCCCOc1ccc(Cc2noc(=O)[nH]2)cc1`: the IC50 turned out to be 4 µM. The IC50 values of the last two compounds are within 1.5-fold of each other.

Turning to `CCCCCCCCCCCCCCOC(COc1ccc(Cc2nc(=O)o[nH]2)cc1)COc1ccc(Cc2nc(=O)o[nH]2)cc1`, the 50% inhibitory concentration (IC50) came out at 2.1 µM.

The compound `CCCCCCCCCCCCCCOC(COCc1cccc(OC)c1)COc1ccc(-c2nc(=O)o[nH]2)cc1` (racemic) returned an IC50 of 2.2 µM.

For the compound `CCCCCCCCCCCCCCOC(COc1ccc(-c2noc(=O)[nH]2)cc1)COC(c1ccccc1)(c1ccccc1)c1ccccc1` (racemic), 0.9 µM corresponded to half-maximal inhibition (IC50).

Compound `CCCCCOC(COc1ccc(Cc2noc(=O)[nH]2)cc1)COc1ccc(Cc2noc(=O)[nH]2)cc1` showed an IC50 of 30.5 µM.

`CCCCCCCCCCCCCCOC(COCC)COc1ccc(-c2noc(=O)[nH]2)cc1` (racemic) displayed a 50% inhibitory concentration (IC50) of 29.8 µM.

With `CCCCCCCCCCCCCCOCC(COc1ccc(Cc2nc(=O)o[nH]2)cc1)Oc1ccc(Cc2nc(=O)o[nH]2)cc1` (racemic), the half-maximal inhibitory concentration (IC50) came out at 3.1 µM. This IC50 lies about 9.6-fold lower than the previous one.

With `CCCCCCCCCCCCCCOC(COCc1ccc(C#N)cc1)COc1ccc(Cc2nc(=O)o[nH]2)cc1` (racemic), 1.1 µM corresponded to half-maximal inhibition (IC50).

For another data set, the target named is Phospholipase A2 (Homo sapiens, UniProt P04054). In words: Inhibition of human group IB PLA2 in [3H]oleate-labeled Escherichia coli membrane by radiometric assay.
Sequence of Phospholipase A2 (P04054 whole entry): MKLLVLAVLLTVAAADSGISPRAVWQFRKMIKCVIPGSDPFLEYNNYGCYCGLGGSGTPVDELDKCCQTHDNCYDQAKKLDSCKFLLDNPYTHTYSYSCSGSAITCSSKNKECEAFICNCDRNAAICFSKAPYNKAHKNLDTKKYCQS
Conditions: not given
The method, boiled down:
(§1)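 Incubation 30-60 min, time adjusted for linear hydrolysis. Stopped with 0.1 M EDTA pH 8.0/1% BSA, centrifuged 10 000g, supernatant counted. Enzyme-free controls subtracted. IC50 obtained after 10 µM screen.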
`Cc1c(C(=O)C(N)=O)c2c(OCC(=O)O)cccc2n1Cc1ccccc1-c1ccccc1` came in with a half-maximal inhibitory concentration (IC50) of 3.3 µM. This lies in the single-digit micromolar range.

Consider `CCCCCCCCCCCCCCOC(COc1ccc(-c2noc(=O)[nH]2)cc1)COC(c1ccccc1)(c1ccccc1)c1ccccc1` (racemic), for which the concentration for half-maximal inhibition (IC50) is 5.75 µM.

Compound `CCCCCCCCCCCCCCOC(COCc1ccc(C#N)cc1)COc1ccc(Cc2nc(=O)o[nH]2)cc1` (racemic) showed an IC50 of 7.6 µM. The IC50 values of the last two compounds are within 1.5-fold of each other.

The target in another data set is T2, Group 10 secretory phospholipase A2 (Homo sapiens, UniProt O15496).
T2 sequence (O15496 whole entry): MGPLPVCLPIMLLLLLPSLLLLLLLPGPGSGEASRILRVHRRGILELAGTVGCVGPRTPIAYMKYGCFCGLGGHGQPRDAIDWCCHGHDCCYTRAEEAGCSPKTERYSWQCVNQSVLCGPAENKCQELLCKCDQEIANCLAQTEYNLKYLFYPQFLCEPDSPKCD
In words: Inhibition of human group X PLA2 in [3H]oleate-labeled Escherichia coli membrane by radiometric assay.
Conditions: not given
The method, boiled down:
as §1
Consider `Cc1c(C(=O)C(N)=O)c2c(OCC(=O)O)cccc2n1Cc1ccccc1-c1ccccc1`, for which 4.57 µM corresponded to half-maximal inhibition (IC50).

Take `CCCCCCCCCCCCCCOC(COc1ccc(-c2noc(=O)[nH]2)cc1)COC(c1ccccc1)(c1ccccc1)c1ccccc1` (racemic): the IC50 was determined as 1.25 µM.

Turning to `CCCCCCCCCCCCCCOC(COCc1ccc(C#N)cc1)COc1ccc(Cc2nc(=O)o[nH]2)cc1` (racemic), inhibition was half-maximal at 5 µM (IC50). Against the preceding compound, the IC50 is about 4-fold higher.

Test system in another data set: not listed separately
The data set is described as follows: Lipophilicity, log P of the compound. The settings on record: octanol/water. It is filed as physicochemical. The method, boiled down: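 log P calculated from Rekker's hydrophobic fragmental constants.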
As a reminder, the logP is the decadic logarithm of the partition coefficient of the neutral form, usually between octanol and water. Compound `CCCCCCCCCOCC(COc1ccc(Cc2noc(=O)[nH]2)cc1)OCCCCCCCCC` (racemic) had a logP of 9.18.

Turning to `CCCCCCCCCCCCCCOC(COc1ccc(-c2noc(=O)[nH]2)cc1)COC(c1ccccc1)(c1ccccc1)c1ccccc1` (racemic), the logP stood at 11.8.

Staying with this data set, now noted: octanol/water; read-out: LogP.
Consider `CCCCCCCCCCCCCCOC(COc1ccc(-c2nc(=O)o[nH]2)cc1)COc1ccc(-c2nc(=O)o[nH]2)cc1`, for which the logP was 7.05.

Regarding `CCCCCCCOCC(COc1ccc(Cc2noc(=O)[nH]2)cc1)OCCCCCCC` (racemic), the log partition coefficient (logP) stood at 7.12.

For `CCCCCCCCCCCCCCOc1ccc(Cc2noc(=O)[nH]2)cc1`, the logP stood at 7.08.

For `CCCCCCCCCCCCCCOC(COc1ccc(Cc2nc(=O)o[nH]2)cc1)COc1ccc(Cc2nc(=O)o[nH]2)cc1`, the logP is 7.64.

Regarding `CCCCCCCCCCCCCCOC(COCc1cccc(OC)c1)COc1ccc(-c2nc(=O)o[nH]2)cc1` (racemic), the logP stood at 8.56.

With `CCCCCOC(COc1ccc(Cc2noc(=O)[nH]2)cc1)COc1ccc(Cc2noc(=O)[nH]2)cc1`, the log partition coefficient (logP) was 2.97.

In the case of `CCCCCCCCCCCCCCOC(COCC)COc1ccc(-c2noc(=O)[nH]2)cc1` (racemic), the lipophilicity (logP) came out at 7.34.

As to `CCCCCCCCCCCCCCOCC(COc1ccc(Cc2nc(=O)o[nH]2)cc1)Oc1ccc(Cc2nc(=O)o[nH]2)cc1` (racemic), the logP stood at 7.64.

For the compound `CCCCCCCCCCCCCCOC(COCc1ccc(C#N)cc1)COc1ccc(Cc2nc(=O)o[nH]2)cc1` (racemic), the logP turned out to be 8.94.

For a further data set, the target named is T3, Phospholipase A2 group V (Homo sapiens, UniProt P39877).
T3 sequence (P39877 whole entry): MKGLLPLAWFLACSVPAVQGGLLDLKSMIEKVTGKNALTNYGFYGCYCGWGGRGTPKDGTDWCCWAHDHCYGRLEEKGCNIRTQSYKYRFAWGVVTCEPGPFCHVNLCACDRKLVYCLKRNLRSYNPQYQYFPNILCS
The data set is described as follows: Inhibition of human group V PLA2 in [3H]oleate-labeled Escherichia coli membrane by radiometric assay.
Conditions: not given
In a few lines: as §1
For `Cc1c(C(=O)C(N)=O)c2c(OCC(=O)O)cccc2n1Cc1ccccc1-c1ccccc1`, the IC50 is 270 nM.

As for `CCCCCCCCCCCCCCOC(COc1ccc(-c2noc(=O)[nH]2)cc1)COC(c1ccccc1)(c1ccccc1)c1ccccc1` (racemic), the IC50 was found to be 660 nM.

Regarding `CCCCCCCCCCCCCCOC(COCc1ccc(C#N)cc1)COc1ccc(Cc2nc(=O)o[nH]2)cc1` (racemic), the half-maximal inhibitory concentration (IC50) stood at 1730 nM.

The target of a further data set is T1, Phospholipase A2, membrane associated. The data set is described as follows: Inhibition of human group IIA PLA2 in [3H]oleate-labeled Escherichia coli membrane by radiometric assay.
Conditions: not given
The method, boiled down: as §1
On to `Cc1c(C(=O)C(N)=O)c2c(OCC(=O)O)cccc2n1Cc1ccccc1-c1ccccc1`, for which half-maximal inhibition (IC50) required 180 nM.

As for `CCCCCCCCCCCCCCOC(COc1ccc(-c2noc(=O)[nH]2)cc1)COC(c1ccccc1)(c1ccccc1)c1ccccc1` (racemic), it took 2000 nM to reach half-maximal inhibition (IC50).

Compound `CCCCCCCCCCCCCCOC(COCc1ccc(C#N)cc1)COc1ccc(Cc2nc(=O)o[nH]2)cc1` (racemic) gave an IC50 of 7600 nM. Compared with the last compound, the IC50 is about 3.8-fold higher.

Source of the values: ChEMBL document CHEMBL1142970, “Inhibition of secreted phospholipase A2. 4-glycerol derivatives of 4,5-dihydro-3-(4-tetradecyloxybenzyl)-1,2,4-4H-oxadiazol-5-one with broad activities” (J Med Chem, 2007).
